Measurements as given in ChEMBL document CHEMBL1148783, “Selection of a respiratory syncytial virus fusion inhibitor clinical candidate, part 1: improving the pharmacokinetic profile using the structure-property relationship” (J Med Chem, 2007).

What was measured:
[1] = Cytotoxicity against HeLaM cells; type: cell-based, M-HeLa; conditions: human
[2] = system: Respiratory syncytial virus; experiment: Antiviral activity against RSV in HeLaM cells; type: functional, organism-based; conditions: human respiratory syncytial virus
In short: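 HeLaM epithelial-like cells infected with RSV with or without a range of compound concentrations, with virus, cell and cytotoxicity controls and ribavirin as reference in each test. After one week of incubation, viability was read by MTT and spectrophotometric OD. pEC50 was calculated from the OD values.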

[3] = Half life (24 to 96 hrs) in Sprague-Dawley rat lung; type: ADME, tissue-based
In short: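 Lung half-life came from IV-dosed male Sprague-Dawley rats (1 mg/kg, 10 min tail-vein infusion), with three animals per time point. Lungs were homogenized in water (1/9 w/v) and analyzed by LC-MS/MS, using the concentrations measured between 24 and 96 h post-dose.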

[4] = Drug level in Sprague-Dawley rat lung after 4 hrs; type: ADME, tissue-based; conditions: read-out: Drug uptake
In short: (§1)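 Male Sprague-Dawley rats (250-300 g) were given a 10 min tail-vein infusion at a final dose of 1 mg/kg. Three rats per time point were killed at 4, 24, 96 and 168 h. Plasma was taken from EDTA blood, and lung was homogenized 1/9 w/v in demineralized water. Samples were stored at ≤-18 °C and quantified by a qualified LC-MS/MS method.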

[5] = Drug level in Sprague-Dawley rat lung after 168 hrs; type: ADME, tissue-based; conditions: read-out: Drug uptake; in short: as §1
[6] = Drug level in Sprague-Dawley rat lung after 96 hrs; type: ADME, tissue-based; conditions: read-out: Drug uptake; in short: as §1
[7] = Drug level in Sprague-Dawley rat plasma after 4 hrs; type: ADME, cell-free; conditions: read-out: Drug uptake; in short: as §1
[8] = Drug level in Sprague-Dawley rat lung after 24 hrs; type: ADME, tissue-based; conditions: read-out: Drug uptake; in short: as §1
[9] = Drug level in Sprague-Dawley rat plasma after 24 hrs; type: ADME, cell-free; conditions: read-out: Drug uptake; in short: as §1

Row | SMILES | EC50 [2] | half-life [3] | CC50 [1] | other results
1 | Cc1ccc(O)c(Cn2c(NC3CCN(CCC(=O)O)CC3)nc3c(C)cccc32)n1 | 158 nM |  | > 100 µM | 
2 | Cc1ccc(O)c(Cn2c(NC3CCN(CCN4CCOCC4)CC3)nc3c(C)cccc32)n1 | 158 nM | 1.46 days | 63.1 µM | 
3 | Cc1ccc(O)c(Cn2c(NC3CCN(CCC(N)=O)CC3)nc3c(C)cccc32)n1 | 50.1 nM | 1.92 days | > 100 µM | 
4 | CCCCNc1nc2c(C)cc(C)cc2n1Cc1nc(C)ccc1O | > 100000 nM |  | 7.94 µM | 
5 | Cc1cc(C)c2nc(NCCCN3CCOCC3)n(Cc3nc(C)ccc3O)c2c1 | 126 nM | 0.583 days | 50.1 µM | 
6 | Cc1ccc(O)c(Cn2cnc3c(C)cccc32)n1 |  |  |  | concentration at 4 h [4]: 3.9 ng/mL
7 | Cc1ccc(O)c(Cn2c(NC3CCN(CC(O)C(C)(C)C)CC3)nc3c(C)cccc32)n1 (stereo not drawn) | 794 nM |  | 39.8 µM | 
8 | Cc1cc(C)c2nc(NCCCO)n(Cc3nc(C)ccc3O)c2c1 | 158 nM |  | 63.1 µM | 
9 | Cc1ccc(O)c(Cn2c(NC3CCN(C)CC3)nc3c(C)cccc32)n1 | 158 nM |  | 50.1 µM | 
10 | CC(=O)NCCNc1nc2c(C)cc(C)cc2n1Cc1nc(C)ccc1O | 5010 nM |  | 12.6 µM | 
11 | CNS(=O)(=O)CCCN1CCC(Nc2nc3c(C)cccc3n2Cc2nc(C)ccc2O)CC1 | 50.1 nM | 1.33 days | 79.4 µM | 
12 | Cc1cc(C)c2nc(NCCc3ccccc3)n(Cc3nc(C)ccc3O)c2c1 | > 100000 nM |  | 6.31 µM | 
13 | Cc1cc(C)c2nc(NCCNc3ccccc3)n(Cc3nc(C)ccc3O)c2c1 | > 100000 nM |  | 3.16 µM | 
14 | NCCN1CCC(Nc2nc3ccccc3[nH]2)CC1 |  |  |  | concentration at 168 h [5]: 37.8 ng/mL; concentration at 96 h [6]: 83.7 ng/mL; concentration at 4 h [7]: 11.8 ng/mL; concentration at 4 h [4]: 247 ng/mL; concentration at 24 h [8]: 295 ng/mL; concentration at 24 h [9]: 6.1 ng/mL
15 | Cc1cc(C)c2nc(NCC(O)CO)n(Cc3nc(C)ccc3O)c2c1 (stereo not drawn) | 39.8 nM | < 1 days | 50.1 µM | 
16 | Cc1cc(C)c2nc(NCCCN3CCN(C)CC3)n(Cc3nc(C)ccc3O)c2c1 | 25.1 nM | 3.33 days | 50.1 µM | 
17 | Cc1ccc(O)c(Cn2c(NC3CCN(CCC(C)C)CC3)nc3c(C)cccc32)n1 | 631 nM |  | > 100 µM | 

More lines, main results first:

Row | EC50 [2] | half-life [3] | SMILES | CC50 [1] | other results
18 | 10 nM | 8.58 days | Cc1ccc(O)c(Cn2c(NC3CCN(CCN4CCCC4)CC3)nc3c(C)cccc32)n1 | 39.8 µM | 
19 | 0.631 nM | 3.88 days | CNCCCNc1nc2c(C)cc(C)cc2n1Cc1nc(C)ccc1O | 50.1 µM | 
20 | 3.16 nM | 23.2 days | Cc1ccc(O)c(Cn2c(NC3CCN(CC(O)CN(C)C)CC3)nc3c(C)cccc32)n1 (stereo not drawn) | > 100 µM | 
21 | 0.316 nM | 8.79 days | Cc1ccc(O)c(Cn2c(NC3CCN(CCN)CC3)nc3ccccc32)n1 | > 100 µM | 
22 | 20 nM | 1.21 days | Cc1ccc(O)c(Cn2c(NC3CCN(CCO)CC3)nc3c(C)cccc32)n1 | > 100 µM | 
23 | 0.251 nM | 2.83 days | Cc1cc(C)c2nc(NCCCN)n(Cc3nc(C)ccc3O)c2c1 | > 100 µM | 
24 | 12.6 nM | 2.38 days | Cc1ccc(O)c(Cn2c(NC3CCN(CCCS(N)(=O)=O)CC3)nc3c(C)cccc32)n1 | > 100 µM | 
25 | 0.251 nM | 6.38 days | Cc1ccc(O)c(Cn2c(NC3CCN(CCN)CC3)nc3c(C)cccc32)n1 [JNJ 2408068] | > 100 µM | concentration at 168 h [5]: 387 ng/mL; concentration at 96 h [6]: 439 ng/mL; concentration at 4 h [7]: 0.97 ng/mL; concentration at 4 h [4]: 576 ng/mL; concentration at 24 h [8]: 559 ng/mL; concentration at 24 h [9]: 0.33 ng/mL
